Compound activity: PubChem, several laboratories
697 NFkB inh: inhibitors of PMA/ionomycin-induced NF-kB reporter, 697 cells, primary screen, B-cell NF-kB inhibitor project, cell-based, luminescence, uHTS; 697 B-cell NF-kB luciferase reporter, 16 h; inhibition, % at 4 µM; 330,000 compounds, 0.33% hits; in the data active = inhibition above about 35%
Jurkat NFkB inh: inhibitors of induced NF-kB luciferase reporter, primary screen, TCR NF-kB activation inhibitor project, cell-based, luminescence, uHTS. Jurkat, PMA/ionomycin-induced NF-kB luciferase reporter. inhibition, % at 4 µM. 330,000 compounds, 0.53% hits; in the data active = inhibition above about 50%
Gli-Sufu antag: Gli-Sufu pathway antagonists, primary screen, luciferase luminescence, Sufu-KO-LIGHT cells, uHTS. Sufu-KO-LIGHT fibroblasts, Gli luciferase reporter luminescence. inhibition, % at 5 µM. 340,000 compounds, 0.74% hits. AID 588413, 2011;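 active = inhibition above about 55%, limit read from the data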;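 also: 0% = DMSO-treated cells and 100% = wells with medium but no cells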
CHOP UPR activ: activators of apoptotic CHOP UPR arm, primary screen, cell-based, CHO-CHOP luciferase reporter, luminescence, uHTS. UPR activation; percent of tunicamycin response over DMSO baseline. activation, % at 10 µM. 330,000 compounds, 0.34% hits. AID 449763, 2010;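 active = at 10 µM dose, activation of 40% or more, normalized to positive control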;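 also: 100% = tunicamycin at 10 µg/mL and 0% = DMSO alone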
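assay system = CHO CHOP reporter cells | amount = 500 CHO-CHOP cells per well | buffer or medium = F12 with 10% FBS | incubation = 16-18 h cell attachment, then 6 h compound exposure, 37 °C | detection = luminescence read with Steady-Glo | read-out = percent activation relative to tunicamycin control | controls = tunicamycin high control, DMSO low control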
CHOP inhibitor: inhibitors of CHOP promoter induction, primary screen, cell-based, unfolded protein response, luciferase reporter; inhibition, % at 10 µM; 220,000 compounds, 3.8% hits; CHO-K1 CHOP-promoter luciferase, tunicamycin-induced, 15-18 h;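 active = compounds that reduced the stress-induced luciferase reporter signal by more than about 70% of percent inhibition, limit read from the data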;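 also: 0% = tunicamycin plus vehicle and 100% = wells without tunicamycin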
UPR XBP1 act: activators of adaptive XBP1 UPR arm, primary screen, cell-based, CHO-XBP1 luciferase reporter, luminescence, uHTS | IRE1-XBP1 UPR activation; percent of tunicamycin response, DMSO as zero | 330,000 compounds, 0.33% hits | activation, % at 20 µM;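 active = versus positive control, 20 µM dose yields 30% or more activation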;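 also: 100% = tunicamycin at 10 µg/mL and 0% = DMSO only wells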
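Material: IRE1-XBP1 luciferase reporter CHO line / Quantity: one thousand reporter cells per well / Buffer or medium: F12 with 10% serum / Compound: 20 µM single concentration, DMSO 1% / Times: 6 h treatment, 37 °C / Detection: Steady-Glo luciferase glow luminescence, 10 min after reagent addition / Benchmarks: tunicamycin high, DMSO low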
Starred values were filed as active, the others as inactive; / = not tested or not shown. Compounds with a hit are over-represented: about 3.9% of the library has one in this group of screens.

SMILES	697 NFkB inh	Jurkat NFkB inh	Gli-Sufu antag	CHOP UPR activ	CHOP inhibitor	UPR XBP1 act
Cc1cccc(C)c1OCC(=O)N=Nc1c(O)[nH]c2ccc(Br)cc12	16.1	-5.1	8.1	0.6	-9.9	24.1
CCNc1nc(SCC(=O)Nc2ccc(Cl)c(Cl)c2)nc(N(C)C)n1	-7.4	8.2	21.3	0.4	78.6*	1.3
CCCCCCCCCCCCCCCC[n+]1ccccc1	/	/	83.5*	/	/	/
CCCCCc1cc(O)c2c(C)cc(=O)oc2c1	-8.5	1.1	11.4	-0.4	72.3*	13.0
CCOc1ccccc1OCC(=O)NCc1ccco1	8.1	-4.8	23.7	0.4	76.8*	0.3
NS(=O)(=O)c1ccc(N2N=C(c3ccccc3)CC2c2cccc(F)c2)cc1 (centres undefined)	/	/	10.4	/	83.0*	/
CCOc1ccc(NC(=O)Cn2cc(C(=O)C3CC3)c3ccccc32)cc1	17.2	7.8	-12.6	0.3	/	8.8
CC(=O)Nc1cccc(NC(=O)CSc2ncc(-c3ccc(Cl)cc3)n2Cc2ccco2)c1	-7.8	-5.0	6.6	3.6	88.2*	-0.3
CCN1C(=O)c2cccc3c(S(=O)(=O)Nc4ncccc4C)ccc1c23	33.6	7.5	9.3	0.6	-13.7	-3.0
O=C(COC(=O)CNC(=O)c1ccc(Cl)c([N+](=O)[O-])c1)NC(=O)c1ccccc1	-0.8	-9.5	2.5	-0.2	/	-1.7
Cc1ccc(C(C)C)c(OCC(=O)OCc2c(C)noc2C)c1	5.5	1.5	0.5	-1.3	83.3*	-1.9
COc1ccc(C(=O)NCC(C)(C)SCc2c(C)cc(C)cc2C)cc1	-8.9	-1.6	1.3	-2.1	73.4*	-2.7
N#C/C(C(N)=O)=c1/ccc2c(c1)N1C3=C(CCCC3)CC3CCCCC31N=2 (centres undefined)	-7.0	-3.9	20.6	0.6	82.4*	3.7
Cc1cccc(C)c1NC(=O)CN1C(=O)CCSc2ccc(S(=O)(=O)N3CCCC3)cc21	16.4	8.8	4.5	2.8	/	-1.9
C/C(=N\NC(=O)CNC(=O)C(c1ccccc1)c1ccccc1)c1ccccc1	8.6	10.5	-4.6	-0.9	-2.6	-1.8
COc1ccc(-c2cc(CCCC(=O)N3CCN(c4ccc(OC)cc4)CC3)no2)cc1	-14.2	0.7	5.3	-2.2	95.0*	-3.2
Cc1nc(Cl)c(N=Cc2cccc([N+](=O)[O-])c2)c(Cl)n1	-6.3	-1.3	-10.6	-0.9	/	0.3
Cc1ccc(OCC(=O)Nc2ccc3c4c(cccc24)CC3)c(C)c1	2.3	7.0	6.7	0.7	81.7*	7.3
Cc1nn(Cc2c(Cl)cccc2Cl)c(C)c1NC(=O)CCCn1nc([N+](=O)[O-])c(Cl)c1C	9.3	7.7	25.7	1.5	17.9	-3.2
C=C(CN(C)C)C(=O)c1cc(C)ccc1C	/	/	10.8	/	/	/
Cc1ccc(S(=O)(=O)N2CCN(C(=O)NCc3ccc(F)cc3)CC2)c(C)c1	-0.1	0.4	13.6	0.5	/	-1.2
CC(C)On1c(SC(C)C)nc2ccccc2c1=O	6.0	2.7	3.1	-0.3	73.2*	1.0
Cc1ccccc1C(=O)Nc1ccc(S(=O)(=O)Nc2onc(C)c2C)cc1	15.1	-3.2	8.0	1.6	9.4	2.5
CCOC(=O)/C(C#N)=C1\Nc2ccccc2N=C1N(CC(C)C)CC(C)C	2.6	-4.8	-8.0	1.1	76.5*	-4.1
Cc1ccc(-c2nnc(N3CCC(C)CC3)c3ccccc23)cc1	-11.6	-13.7	34.5	2.4	84.3*	8.1
SMILES	697 NFkB inh	Jurkat NFkB inh	Gli-Sufu antag	CHOP UPR activ	CHOP inhibitor	UPR XBP1 act
Oc1ccc(/C=C/c2nc(-c3ccccc3O)n(-c3ccccc3)n2)cc1	17.6	-1.7	4.3	2.8	90.3*	4.4
CCn1ccnc1CN(C)Cc1cn(-c2ccc(C)cc2)nc1-c1cccc(C)c1	5.9	-4.5	10.2	1.0	82.6*	-0.2
CC(=O)N1c2ccc(S(=O)(=O)N3CCC(C(=O)Nc4cccc(C(F)(F)F)c4)CC3)cc2CC1C (centres undefined)	-23.3	16.8	44.7	4.2	/	-4.8
COc1cc(NC(=S)NCCCN2CCOCC2)cc(OC)c1OC	-10.2	-14.1	-4.5	-1.2	-9.5	-0.3
CC(C)[C@@H]1CC[C@@H](C)c2c(-c3ccccc3)n[nH]c21	-22.6	-4.7	-9.2	-2.7	91.6*	-0.6
COC(=O)[C@]1(C)N[C@H](CN(C)C(=O)c2ccc(C)cc2)[C@@H]2C(=O)N(Cc3ccccc3)C(=O)[C@@H]21	7.5	0.5	-22.1	-1.2	/	2.0
O=C(CN1C(=O)/C(=C\C=C\c2ccccc2)SC1=S)Nc1ccc(F)cc1	-27.7	-5.5	-17.2	3.8	88.6*	-1.8
Cc1ccccc1C(=O)Nc1nnc(S(=O)(=O)N2CCCCC2)s1	7.9	-10.6	3.1	-0.1	/	-0.6
COc1cccc(NC(=O)CSc2nc3c(c(=O)n2C)SC(C)C3)c1 (centres undefined)	-25.5	2.0	-0.1	-1.0	78.7*	-1.0
Cc1c(C(=O)NC2CCCc3ccccc32)oc2ccc(S(=O)(=O)N3CCCCC3)cc12 (centres undefined)	-15.5	10.6	9.6	0.7	84.8*	13.9
CC(=O)c1cccc(NC(=O)CN(C)Cc2ccc(OC(F)F)cc2)c1	16.8	11.8	6.2	0.2	2.4	2.2
Cc1ccc(S(=O)(=O)NCCn2nc(C)cc2C)cc1	1.2	-7.7	-7.0	2.0	/	-0.2
Cc1cc(NC(=O)c2cc(-c3ccccc3)on2)n(-c2ccccc2)n1	-4.7	-11.5	3.7	-0.6	76.1*	0.5
Cn1nccc1C(=O)NC(=S)Nc1sc2c(c1C#N)CCCCC2	-68.2	-33.5	-37.4	1.3	91.2*	6.2
COc1cccc(CN(C)C(=O)/C=C/c2ccc(S(=O)(=O)N3CCCCCC3)cc2)c1	-0.5	13.6	7.2	-0.8	/	-5.1
Cc1cccc2sc(NC(=O)C3CCCN(S(=O)(=O)c4cccc5nonc45)C3)nc12 (centres undefined)	1.6	2.9	0.0	-0.3	80.6*	-3.9
S=C(NNc1ccnc2cc(Cl)ccc12)Nc1ccccc1Cl	-51.4	1.9	47.8	22.9	95.7*	5.6
CC(C)C1N(S(=O)(=O)c2ccccc2)CCN1S(=O)(=O)c1ccccc1	22.5	3.9	-9.5	-4.0	75.8*	-1.3
